# ChEMBL document CHEMBL3785055, “Arginine-linked neomycin B dimers: synthesis, rRNA binding, and resistance enzyme activity” (Medchemcomm, 2016)
# Activity calls are given as the source filed them. The calls are words filed in the database; no cut-off is given here.
# Assays:
# [1] = tested on: Staphylococcus epidermidis; test: Antibacterial activity against Staphylococcus epidermidis ATCC 12228 after 16 to 20 hrs by MTT assay; type: functional
# In short: (§1)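 Strains grown in LB 24 h at 37 °C, 250 rpm; overnight culture diluted 1:1000, grown 4 h, diluted 1:1000 again and added to microplates. Incubation 16–20 h at 37 °C; growth read visually and with MTT (1 mg/mL).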
# [2] = Displacement of F-NEO from human rRNA A-site by fluorescence assay
# Staphylococcus aureus [3] = test: Antibacterial activity against Staphylococcus aureus ATCC 25923 after 16 to 20 hrs by MTT assay; type: functional; in short: as §1
# Bacillus cereus = test: Antibacterial activity against Bacillus cereus ATCC 11778 after 16 to 20 hrs by MTT assay; type: functional; in short: as §1
# [4] = Displacement of F-NEO from Escherichia coli rRNA A-site by fluorescence assay
# [5] = Selectivity factor, ratio of IC50 for human rRNA A-site to IC50 for Escherichia coli rRNA A-site
# In short: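 Ratio from F-NEO displacement titrations, 0.002–2.0 μM compound against 0.1 μM F-NEO:A-site complex (485/535 nm). Measured IC50 stands in for the unmeasurable competition constants in Kd(human)/Kd(E. coli) = 5.75 × K(E. coli)/K(human). Buffer 10 mM HEPES, 50 mM NaCl, 0.4 mM EDTA, pH 7.0.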
# Staphylococcus aureus [6] = test: Activity at Staphylococcus aureus APH(2'')-1a at 100 uM in presence of […] by […] relative to NEO
# [7] = Activity at APH(3')-1a (unknown origin) at 100 uM in presence of […] by […] relative to NEO
# Staphylococcus aureus [8] = test: Activity at Staphylococcus aureus AAC(6')-1e/APH(2'')-1a in presence of AcCoA by Ellmans method relative to NEO
# [9] = tested on: Mycobacterium tuberculosis; test: Activity at Mycobacterium tuberculosis AAC(2')-1c at 100 uM in presence of AcCoA by Ellmans method relative to NEO
# In short: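 N-acetylation by AAC(2')-Ic (0.125 μM enzyme) of 100 μM compound with 150 μM AcCoA and 2 mM DTNB in 100 mM buffer, 25 °C. Thiol release followed at 412 nm (ε = 14,150 M⁻¹cm⁻¹). Rates normalized to neomycin B, triplicate.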
# [10] = Activity at Eis (unknown origin) at 100 uM in presence of AcCoA by Ellmans method relative to NEO
# In short: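 Acetylation followed by Ellman's method at 412 nm, 2 mM DTNB, 100 μM compound, 25 °C, triplicate, rates normalized to NEO. AcCoA 500 μM for Eis, 150 μM for AAC(3)-IV; enzyme 0.5 μM for Eis, 0.125 μM for AAC(3)-IV; 50 mM buffer.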
Compound,MIC [1],IC50 [2],MIC (Staphylococcus aureus [3]),MIC (Bacillus cereus),IC50 [4],Ratio IC50 [5],Activity (Staphylococcus aureus [6]),Activity [7],Activity (Staphylococcus aureus [8]),Activity [9],Activity [10]
NCC1O[C@H](O[C@H]2[C@@H](O)[C@H](O[C@H]3[C@H](O)[C@@H](N)C[C@@H](N)[C@@H]3O[C@H]3O[C@H](CN)[C@@H](O)[C@H](O)[C@H]3N)O[C@@H]2CO)[C@H](N)[C@@H](O)[C@@H]1O (some centres undefined),0.2 µM,76 µM,0.2 µM,≤ 0.1 µM,87 µM,5,–,–,–,–,–
N=C(N)NCCC[C@H](NC(=O)CCCCCCCNC(=O)c1cc(-c2cn(C[C@@H]3O[C@H](O[C@H]4[C@H](O)[C@@H](N)C[C@@H](N)[C@@H]4O[C@H]4O[C@H](CN)[C@@H](O)[C@H](O)[C@H]4N)[C@@H](O)[C@H]3O[C@H]3O[C@@H](CN)[C@@H](O)[C@H](O)[C@H]3N)nn2)cc(-c2cn(C[C@H]3O[C@@H](O[C@@H]4[C@@H](O)[C@H](N)C[C@H](N)[C@H]4O[C@@H]4O[C@@H](CN)[C@H](O)[C@@H](O)[C@@H]4N)[C@H](O)[C@@H]3O[C@@H]3O[C@H](CN)[C@H](O)[C@@H](O)[C@@H]3N)nn2)c1)C(N)=O (stereo in doubt),25 µM,43 µM,> 50 µM,3 µM,48 µM,5.2,inactive,inactive,inactive,inactive,inactive
N=C(N)NCCC[C@H](NC(=O)CCCCCCCCNC(=O)c1cc(-c2cn(C[C@@H]3O[C@H](O[C@H]4[C@H](O)[C@@H](N)C[C@@H](N)[C@@H]4O[C@H]4O[C@H](CN)[C@@H](O)[C@H](O)[C@H]4N)[C@@H](O)[C@H]3O[C@H]3O[C@@H](CN)[C@@H](O)[C@H](O)[C@H]3N)nn2)cc(-c2cn(C[C@H]3O[C@@H](O[C@@H]4[C@@H](O)[C@H](N)C[C@H](N)[C@H]4O[C@@H]4O[C@@H](CN)[C@H](O)[C@@H](O)[C@@H]4N)[C@H](O)[C@@H]3O[C@@H]3O[C@H](CN)[C@H](O)[C@@H](O)[C@@H]3N)nn2)c1)C(N)=O (stereo in doubt),50 µM,62 µM,> 50 µM,3 µM,60 µM,5.9,inactive,inactive,inactive,inactive,inactive
N=C(N)NCCC[C@H](NC(=O)CCCCCCNC(=O)c1cc(-c2cn(C[C@@H]3O[C@H](O[C@H]4[C@H](O)[C@@H](N)C[C@@H](N)[C@@H]4O[C@H]4O[C@H](CN)[C@@H](O)[C@H](O)[C@H]4N)[C@@H](O)[C@H]3O[C@H]3O[C@@H](CN)[C@@H](O)[C@H](O)[C@H]3N)nn2)cc(-c2cn(C[C@H]3O[C@@H](O[C@@H]4[C@@H](O)[C@H](N)C[C@H](N)[C@H]4O[C@@H]4O[C@@H](CN)[C@H](O)[C@@H](O)[C@@H]4N)[C@H](O)[C@@H]3O[C@@H]3O[C@H](CN)[C@H](O)[C@@H](O)[C@@H]3N)nn2)c1)C(N)=O (stereo in doubt),> 50 µM,56 µM,> 50 µM,3 µM,44 µM,7.3,inactive,inactive,inactive,inactive,inactive
